# In ChEMBL document CHEMBL1135120, “Novel lipoic acid analogues that inhibit nitric oxide synthase” (Bioorg Med Chem Lett, 2002):
# Assays:
# Mus musculus [1] = species: Mus musculus; experiment: Ability for prevention of GSH depletion was measured in mouse; assay type: functional
# Method in brief: (§1)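 Glutamate-challenged HT22 cells; total intracellular GSH measured by enzymatic glutathione assay, i.e. formation of 5-thio-2-nitrobenzoic acid from GSH oxidation by 5,5'-dithiobis(2-nitrobenzoic acid).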
# Nitric oxide synthase 1 [2] = target: T1, Nitric oxide synthase 1 (Homo sapiens, UniProt P29475); experiment: In vitro inhibition concentration was evaluated on the effect of conversion by Nitric Oxide synthase of [3H]L-arginine into [3H]L-citrulline
# HT22 (Mus musculus) [3] = experiment: Neuroprotective effect was measured by its ability to protect mouse hippocampal neuronal HT-22 cell lines from oxidative stress caused by glutamate
# Mus musculus [4] = species: Mus musculus; experiment: Ability for prevention of GSH depletion was measured in mouse; Not active up to 100 uM; assay type: functional; method in brief: as §1
# Nitric oxide synthase 1 [5] = target: T1, Nitric oxide synthase 1; experiment: In vitro inhibition concentration was evaluated on the effect of conversion by Nitric oxide synthase of [3H]L-arginine into [3H]L-citrulline
# HT22 (Mus musculus) [6] = experiment: Neuroprotective effect was measured by its ability to protect mouse hippocampal neuronal HT-22 cell lines from oxidative stress caused by glutamate; Not active up to 100 uM
# Nitric oxide synthase 1 [7] = target: T1, Nitric oxide synthase 1; experiment: In vitro inhibition concentration was evaluated on the effect of conversion by Nitric Oxide synthase of [3H]L-arginine into [3H]L-citrulline; Not active up to 100 uM
# T1 sequence (P29475 whole entry): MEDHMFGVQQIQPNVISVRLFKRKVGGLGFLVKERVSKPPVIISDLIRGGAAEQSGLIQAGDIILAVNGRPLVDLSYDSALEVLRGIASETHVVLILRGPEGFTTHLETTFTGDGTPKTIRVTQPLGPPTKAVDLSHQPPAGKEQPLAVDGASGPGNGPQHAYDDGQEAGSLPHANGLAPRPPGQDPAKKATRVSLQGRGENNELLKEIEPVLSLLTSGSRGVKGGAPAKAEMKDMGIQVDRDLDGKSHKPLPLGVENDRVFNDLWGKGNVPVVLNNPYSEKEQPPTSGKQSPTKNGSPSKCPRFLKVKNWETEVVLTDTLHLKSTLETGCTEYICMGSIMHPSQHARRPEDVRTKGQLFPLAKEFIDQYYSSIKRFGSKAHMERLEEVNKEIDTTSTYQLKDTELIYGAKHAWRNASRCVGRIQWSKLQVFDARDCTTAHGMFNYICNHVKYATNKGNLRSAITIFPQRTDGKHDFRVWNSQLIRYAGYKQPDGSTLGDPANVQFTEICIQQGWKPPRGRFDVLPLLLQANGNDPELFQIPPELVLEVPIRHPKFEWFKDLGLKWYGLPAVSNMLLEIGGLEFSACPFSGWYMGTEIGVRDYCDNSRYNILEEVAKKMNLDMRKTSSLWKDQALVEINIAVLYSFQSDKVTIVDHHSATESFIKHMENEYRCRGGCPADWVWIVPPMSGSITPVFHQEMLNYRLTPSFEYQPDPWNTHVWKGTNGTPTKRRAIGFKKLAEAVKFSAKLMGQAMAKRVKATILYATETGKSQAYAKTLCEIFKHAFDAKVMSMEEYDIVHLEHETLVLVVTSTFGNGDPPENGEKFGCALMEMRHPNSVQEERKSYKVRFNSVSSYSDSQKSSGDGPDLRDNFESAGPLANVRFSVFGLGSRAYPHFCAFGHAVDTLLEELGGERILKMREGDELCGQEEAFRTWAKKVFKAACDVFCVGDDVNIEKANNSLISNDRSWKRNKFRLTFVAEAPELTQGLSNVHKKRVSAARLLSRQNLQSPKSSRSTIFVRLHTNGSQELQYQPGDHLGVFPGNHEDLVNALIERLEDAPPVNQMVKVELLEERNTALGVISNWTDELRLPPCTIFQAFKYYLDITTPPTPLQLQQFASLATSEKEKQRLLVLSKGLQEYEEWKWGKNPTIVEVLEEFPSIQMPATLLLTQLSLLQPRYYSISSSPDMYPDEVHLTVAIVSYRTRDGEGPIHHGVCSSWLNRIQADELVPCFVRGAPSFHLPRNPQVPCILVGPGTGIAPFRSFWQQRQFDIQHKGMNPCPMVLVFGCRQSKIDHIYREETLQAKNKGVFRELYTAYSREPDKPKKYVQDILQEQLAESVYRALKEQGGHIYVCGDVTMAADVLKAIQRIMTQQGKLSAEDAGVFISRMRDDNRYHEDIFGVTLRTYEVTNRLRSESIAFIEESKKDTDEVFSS
EC50 (Mus musculus [1]) [µM],IC50 (Nitric oxide synthase 1 [2]) [µM],EC50 (HT22 (Mus musculus) [3]) [µM],EC50 (Mus musculus [4]),IC50 (Nitric oxide synthase 1 [5]) [µM],EC50 (HT22 (Mus musculus) [6]),IC50 (Nitric oxide synthase 1 [7]),Compound
46.9,3.5,11.1,–,–,–,–,N=C(Nc1ccc(NC(=O)CCCCC2CCSS2)cc1)c1cccs1 (stereo unspecified)
37.1,1.04,11.7,–,–,–,–,N=C(Nc1ccc(CCNC(=O)CCCCC2CCSS2)cc1)c1cccs1 (stereo unspecified)
–,–,–,Not Active,4,Not Active,–,N=C(Nc1ccccc1)c1cccs1
64.8,2.3,6.3,–,–,–,–,NC(=Nc1ccc(CNC(=O)CCCCC2CCSS2)cc1)c1cccs1 (stereo unspecified)
12.3,1.15,1.8,–,–,–,–,N=C(Nc1ccc(CCNC(=O)CC2CCSS2)cc1)c1cccs1 (stereo unspecified)
11.9,4.4,9.6,–,–,–,–,NC(=Nc1ccc(NC(=O)CC2CCSS2)cc1)c1cccs1 (stereo unspecified)
122,–,19.6,–,–,–,Not Active,"O=C(O)CCCCC1CCSS1 (stereo not drawn) [LIPOIC ACID, ALPHA]"
